Screens from PubChem BioAssay.
miR122 inh – miR-122 inhibition in Huh7 cells; activation (reporter increase), % at 12.5 µM; Huh7 miR-122 Renilla luciferase sensor, 48 h; neutral wells = 0, positive control = 100; 340,000 compounds, 0.3% hits; AID 602342;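 active means mean replicate activation score at least 90 and every replicate individually at or above 90; inconclusive means only one of the two criteria met; inactive means neither criterion met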;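 further: higher luciferase means less miR-122 activity so hits act as miR-122 inhibitors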
Vif inh – blocks HIV Vif function; inhibition, % at 7.49 µM; 340,000 compounds, 0.35% hits; AID 602346; HEK293T cells, Vif self-association by quenched fluorescence, imaging, 24 h; in the data active means inhibition above about 50%, passing the limit was not always enough; inconclusive means no clear call, values can overlap the other calls; inactive means below about 31%
FN deposit inh – fibronectin deposition inhibition | AH1F fibroblasts, Alexa488-fibronectin deposition fluorescence, overnight | inhibition, % at 12.6 µM | 350,000 compounds, 0.086% hits;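 active means mean inhibition across replicates of 30% or more, regardless of how many single replicates reach that level; inconclusive means mean under 30% yet at least half of replicates reach 30%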
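Material: AH1F fibroblast monolayer depositing Alexa488-labelled fibronectin into matrix | Input: 10000 AH1F cells/well | Medium: DMEM plus 2% serum, read in PBS | Reagent: Alexa488-fibronectin, 24 nM final in well | Compound dosing: One dose per compound, pinned | Schedule: 1 h adhesion, overnight exposure | Measured by: Fluorescence at 485 nm excitation, 525 nm emission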
HIV Env fusion – inhibitors of HIV Env-mediated cell fusion | AID 651610 | HeLa-JRFL Env/CEM21 cell fusion, luciferase | inhibition, % at 12.3 µM | 360,000 compounds, 1.1% hits;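 active means mean replicate inhibition score of at least 50 and every replicate individually at or above 50; inconclusive means only one of the two criteria met; inactive means mean below 50 and not all replicates reaching 50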
rRNA inh HTS – selective bacterial rRNA inhibition in E. coli. E. coli WT GFP vs humanized-ribosome RFP mutants, fluorescence, 24 h; hits give low values; DMSO median 0, no signal -100. GFP signal change (wild-type ribosome), % (test concentration not listed). 350,000 compounds, 1.6% hits. AID 720706;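 active means significant combined selectivity score with lowered wild-type GFP, culture density cut under 30%, mutant RFP and density less affected; inactive means any of these conditions unmet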
S100A4 inh HTS – inhibitors of human S100A4 binding to myosin IIA peptide. P26447. S100A4/TAMRA-MyoIIA peptide fluorescence polarization. inhibition, % at 10.7 µM. 360,000 compounds, 0.14% hits. AID 652163;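 active means mean inhibition of at least 70% across replicates, with every replicate also reaching that level; inconclusive means mean inhibition reaches 70% but some replicates fall short; inactive means mean inhibition below 70%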
Target sequence (P26447 whole entry, looked up): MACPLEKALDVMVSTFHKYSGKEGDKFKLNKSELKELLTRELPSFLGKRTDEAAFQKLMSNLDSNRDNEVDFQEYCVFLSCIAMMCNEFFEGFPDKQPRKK
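Material: human S100A4 monomer with TAMRA-labelled myosin IIA peptide; buffer or medium: HEPES pH 7.2 with CaCl2, KCl, NaCl, DTT, Triton; compound dosing: one concentration per compound; schedule: 5 min incubation before reading; benchmarks: neutral control DMSO, positive control TFP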
A number is an active result; [ ] = dose if it differs, or a comment. Sampled rows, rich in hits. Any-hit rate of the full collection: about 2.6%.

CCC(=O)c1ccc(OCC(=O)Nc2nn3cnnc3s2)cc1 was read as miR122 inh inactive and Vif inh 68.
For CCC1(c2ccccc2)NC(=O)N(CC(=O)Nc2cc(S(=O)(=O)N3CCCCCC3)ccc2OC)C1=O (stereo unspecified) the results were Vif inh inactive, FN deposit inh inactive, HIV Env fusion inactive, rRNA inh HTS inactive and S100A4 inh HTS inactive.
`COc1ccc(/C=C/C(=O)Nc2cccc(F)c2)cc1S(=O)(=O)N1CCOCC1` gave miR122 inh inactive, Vif inh inactive, FN deposit inh inactive, HIV Env fusion inactive, rRNA inh HTS -27 and S100A4 inh HTS inactive.
Screening COCC(=O)N1[C@H](CO)[C@@H]2c3ccccc3N(C(=O)NC(C)C)C[C@@H]21 returned rRNA inh HTS inactive and S100A4 inh HTS inactive.
`O=C(CCN1C(=O)/C(=C/c2ccccc2)SC1=S)Nc1ccccn1` gave miR122 inh inactive, Vif inh inactive, FN deposit inh inactive, HIV Env fusion inactive, rRNA inh HTS inactive and S100A4 inh HTS inactive.
For COc1ccc(CNC(=O)C[C@H]2C=C[C@@H](NC(=O)c3ccc4c(c3)OCO4)[C@@H](CO)O2)cc1 the results were FN deposit inh inactive, rRNA inh HTS inactive and S100A4 inh HTS inactive.
COc1ccccc1NC(=O)N1CC(=O)N2[C@H](CO)[C@H](c3ccc(-c4ccc(F)cc4)cc3)[C@@H]2C1 was read as rRNA inh HTS inactive and S100A4 inh HTS 110.
Screening COc1cccc(/C=C/c2ccc3cccc(O)c3n2)c1OC returned miR122 inh inactive, Vif inh inactive, FN deposit inh inactive, HIV Env fusion inactive, rRNA inh HTS inactive and S100A4 inh HTS inactive.
Nc1ccc(-c2nc3ccc(C(=O)O)cc3s2)cc1 was read as Vif inh inactive, FN deposit inh inactive, HIV Env fusion 69.2, rRNA inh HTS inactive and S100A4 inh HTS inactive.
For COCCN(Cc1cc2cc3c(cc2nc1Cl)OCO3)C(=O)Nc1ccc(F)cc1 the results were miR122 inh inactive, Vif inh inactive, rRNA inh HTS -27 and S100A4 inh HTS inactive.
For C[C@H](Cc1ccccc1)Nc1ncnc2c1ncn2[C@@H]1O[C@H](CO)[C@@H](O)[C@H]1O the results were miR122 inh inactive, Vif inh 64.7, FN deposit inh inactive, HIV Env fusion inactive, rRNA inh HTS inactive and S100A4 inh HTS inactive.
Screening C[C@H](CO)N1C[C@H](C)[C@@H](CN(C)S(C)(=O)=O)Oc2cc(C#CC3CCCC3)ccc2S1(=O)=O returned miR122 inh inactive, HIV Env fusion inactive, rRNA inh HTS inactive and S100A4 inh HTS inactive.
Cc1cc(C)c(C(=O)N2CCCC(Nc3ccc(F)cc3)C2)o1 (stereo unspecified) was read as Vif inh inactive, FN deposit inh inactive, HIV Env fusion inactive, rRNA inh HTS inactive and S100A4 inh HTS inactive.
`COc1ccc(/C=N/NC(=O)c2ccoc2C)cc1COc1c(C)cccc1C` gave miR122 inh inactive, Vif inh inactive, FN deposit inh inactive and HIV Env fusion 76.
C=CCn1c(COc2ccc(Cl)cc2)nnc1SCc1ccc(C#N)cc1 was read as miR122 inh inactive, Vif inh inactive and HIV Env fusion 58.0.
`CC(O)CCC(=O)NNC(=S)Nc1ccccc1` (stereo unspecified) gave miR122 inh inactive, Vif inh inactive, FN deposit inh inactive, HIV Env fusion inactive, rRNA inh HTS inactive and S100A4 inh HTS inactive.
